Source: ChEMBL document CHEMBL4513216, “Probing the Open Global Health Chemical Diversity Library for Multistage-Active Starting Points for Next-Generation Antimalarials” (ACS Infect Dis, 2020)

Assay: Toxicity liver stage against HepG2, at 10uM
Format: cell-based
Set-up: test concentration 10 uM, cell line HepG2-A16-CD81EGFP
Conditions: human, HepG2-A16-CD81EGFP cells; read-out: INHIBITION
In short: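 Uninfected HepG2-A16-CD81EGFP cells, 3 × 10^3 per well, 1536-well, plated on prespotted compound at 10 μM final, parasite-free screening media added to match infected plates; puromycin 10 μM positive, DMSO 0.5% negative; run in parallel with 48 h PbLuc assay at 37 °C, 5% CO2; viability by CellTiter-Glo luminescence, normalized to controls.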

| SMILES | cytotoxicity at 10 µM |
| --- | --- |
| CN(C(=O)c1cc(Cl)c[nH]1)C1CCN(c2ccccn2)CC1 | -1.49% |
| Cc1nc(NCCO)cc(C(C)Cn2nc(C)c(C)c2C)n1 (configuration not stated) | 4.41% |
| CC1CS(=O)(=O)CCN1Cc1ccccc1N(C)C (configuration not stated) | 5.29% |
| CCn1nc2c(cc1=O)CN(CC1CCCCO1)CC2 (configuration not stated) | -2.94% |
| CCc1nc(-c2noc3ccc(C(=O)N(C)CCOC)cc23)co1 | -138% |
| c1ccc(-c2noc(CN3CCC(c4ccn[nH]4)CC3)n2)cc1 | -1.19% |
| CN1CCC(NN2CCN(C)CC2)CC1 | -2.76% |
| CC(C)(C)C(=O)N1CCCC(c2ncncc2-c2ccncc2)C1 (configuration not stated) | 4.03% |
| COc1cccc2c1ccn2CCNC(=O)CC(C)C | 4.38% |
| CN(C)C(=O)N1CCC2(CC1)NC(=O)c1ccccc12 | -10.1% |
| Cc1nc(N2CCN(C)CC2)ncc1C(=O)N1CCCCCC1 | -3.48% |
| Cc1ccc2c(n1)N(CCN(C)C)CCN(Cc1c(C)noc1C)C2 | 5.74% |
| Cn1ccnc1SCc1nc(C(C)(C)NC(=O)OC(C)(C)C)no1 | -0.679% |
| CC(NC(=O)NCCCc1n[nH]c(N)c1C#N)c1ccc(F)c(F)c1 (configuration not stated) | -10.2% |
| Cc1ccc(C2(O)CCN(Cc3nnc(-c4cccnc4)o3)CC2)nc1 | -7.77% |
| CCSc1cc(C(=O)NCc2ccc(C(=O)NC)cc2)ccn1 | 32.6% |
| CCOc1cccc2c1OCC(C(=O)NC(C)Cn1cccn1)=C2 (configuration not stated) | -1.18% |
| Cc1ccc(CNCCN2CCOCC2)o1 | -2.62% |
| CN(Cc1cccnc1)C(CO)c1cccc(Br)c1 (configuration not stated) | -5.37% |
| O=C(CN1CCCC1c1nc(-c2ccccn2)no1)N1CCOCC1 (configuration not stated) | 6.08% |
| Cc1nc(C)c(CC(=O)NCc2ccc(F)cc2F)s1 | -91.9% |
| CC1CCc2nc(O)c(C(=O)NCc3cccc(F)c3)cc2C1 (configuration not stated) | 3.43% |
| Cc1nn(C)c(N2CCOCC2)c1CNCc1ccc(N(C)C)nc1 | -14.4% |

| SMILES | cytotoxicity at 10 µM |
| --- | --- |
| Cc1cccc(-c2noc([C@@H]3C[C@@H](O)CN3Cc3ccc(CO)o3)n2)c1 | 7.38% |
| CCc1c(C)nc(N)nc1NCCSCc1[nH]cnc1C | 4.5% |
| Cc1nnc(N2CC[C@@H](OCC3CC3)[C@@H](Cc3ccccc3)C2)s1 | 14.4% |
| O=C(NCCO)c1sc2ncccc2c1C1CNCCO1 (configuration not stated) | 11.2% |
| O=c1[nH]c(NCCO)nc2c1C1(CCCCC1)Cc1ccccc1-2 | 7.11% |
| CC(C)C(c1cccnc1)N(C)C(=O)Cc1c(F)cccc1F (configuration not stated) | -0.595% |
| Cc1ccc(-c2nc(CC(=O)N3CCN(c4cnccn4)CC3)cs2)o1 | -13% |
| COCCN1CC[C@]2(CN(Cc3cccnc3)C[C@H]2C)C1=O | -4.66% |
| CCN1CC2(CCN(Cc3nc(CSC)no3)CC2)CC1=O | -1.41% |
| CC(C)CCNC(=O)c1c(-n2cnnn2)sc2c1CCCC2 | 8.79% |
| CCCC(NC(=O)c1ccc(C)cc1C)c1nnn[nH]1 (configuration not stated) | -3.82% |
| CC(C)NC(=O)c1cccc(Oc2ccc3nncn3n2)c1 | -13.3% |
| COc1ccc(N2CCN(C(=O)C3CN(C)C(=O)N3)CC2(C)C)cc1 (configuration not stated) | 0.254% |
| CC(C)c1n[nH]c(C(=O)Nc2cc[nH]n2)c1Br | -9.73% |
| COCC(=O)NCC1CCCN(Cc2cc3ccccc3[nH]2)C1 (configuration not stated) | 7.32% |
| CC(C)c1nccn1C1CCCN(C(=O)c2ccc(=O)n(C)n2)C1 (configuration not stated) | 7.8% |
| O=C(N[C@@H]1CNCCC[C@H]1O)c1ccc(OCc2ccccc2)cc1 | -3.39% |
| Cn1ccc(C(=O)N2CCC(Cc3cccc4ncccc34)C2)n1 (configuration not stated) | -4.83% |
| COCCN1CCC2(CCCN(C(=O)c3ccoc3C)C2)C1=O (configuration not stated) | 0.369% |
| CC(=O)N(Cc1noc(C2CC2)n1)C1CCN(Cc2nccn2C)C1 (configuration not stated) | -5.65% |
| Cc1cnn(C2CCCN(C(=O)CN(C)c3cnccn3)C2)c1 (configuration not stated) | -8.73% |
| COc1ccc(NC(=O)CN2CCCCC2C2OCCO2)cc1 (configuration not stated) | 30.9% |
| CCS(=O)(=O)N1C[C@@H](Oc2ccccn2)[C@H]2OCCC[C@H]21 | 5.08% |

| SMILES | cytotoxicity at 10 µM |
| --- | --- |
| COc1ccc(C(=O)N2CCCC(CNS(C)(=O)=O)C2)cc1F (configuration not stated) | -5.45% |
| Cc1nc(NC2CCS(=O)(=O)CC2)cc(C2CCCNC2)n1 (configuration not stated) | -11% |
| CC(C)NC(=O)N1CC[C@@H]2CN(Cc3cccc(Cl)c3)S(=O)(=O)[C@@H]2CC1 | 4.71% |
| COc1cc(OC)cc(C2NC(=O)CN2Cc2ccc(Br)cc2)c1 (configuration not stated) | -6.67% |
| Cc1nsc(N2CCCN(C(=O)CCc3ccsc3)CC2)n1 | 3.8% |
| O=C(Cc1cccc(F)c1)N1CCc2ncnc(N3CCCC3)c2CC1 | -4.9% |
| O=C(c1ccc(F)cc1)N1CCN2C[C@H](Oc3cccnc3)C[C@H]2C1 | 3.77% |
| COc1cc(C)c(CN2CCc3nc4ccsc4c(=O)n3CC2)cc1C | -15.7% |
| Cc1ccnc(SCC(=O)Nc2csc3nc(=O)c(C)nn23)n1 | 12.2% |
| CC(C(=O)N1CCC(Nc2cccnn2)CC1)n1cccn1 (configuration not stated) | -9.17% |
| COCCS(=O)(=O)c1ncc(CN(C)C)n1Cc1ccccc1 | 3.19% |
| CCc1ccccc1C(=O)N1C[C@@H](CN2CCOCC2)[C@@H](CO)C1 | -0.125% |
| COCCc1noc(CNC2CCCN(c3cccnn3)C2)n1 (configuration not stated) | -13.7% |
| Cc1occc1C(=O)N1CCn2c(COCC3CC3)cnc2C1C (configuration not stated) | 7.02% |
| CCOCCCNC(=O)c1cc(C)nc(N2CCCCC2)n1 | 8.52% |
| CCc1nnc2n1CCN(Cc1csc(-c3ncccn3)n1)C2 | -2.33% |
| CN1CCCN(C(=O)c2nc3sccn3c2-c2ncc[nH]2)CC1 | -4.34% |
| CCCNC(=O)c1cc2c(s1)CCN2C(=O)CN(C)C | 2.03% |
| O=C(CCCc1ccccc1)Nc1cnc(N2CCOCC2)nc1 | -13.9% |
| CC[C@H](C)[C@H](NC(=O)Cc1csc(-c2cccc(Cl)c2)n1)C(=O)O | -7.48% |
| O=C(O)C1(n2cccn2)CCN(c2nc(-c3ccccc3)no2)CC1 | 7.47% |
| c1cnc(N2CCO[C@H]3CN(CC4CCOCC4)C[C@H]32)nc1 | -95.9% |
| CC1c2ncc(COc3cccnc3)n2CCN1C(=O)C1=CCCCC1 (configuration not stated) | 3.39% |

| SMILES | cytotoxicity at 10 µM |
| --- | --- |
| Cc1noc(C)c1CN1CCc2c(CNc3nccs3)n[nH]c2C1 | 5.28% |
| O=C(c1cccnc1)N1Cc2ccccc2OCC1Cn1ccnc1 (configuration not stated) | 1.68% |
| CO[C@H]1CC[C@H]2[C@H]1OCCN2C(=O)C1=CCCC1 | -131% |
| Cc1ccc(N2CCO[C@H]3CN(Cc4nccs4)C[C@H]32)nn1 | -94.7% |
| Cc1cc(S(=O)(=O)NCC[S+](C)[O-])c(F)cc1F (configuration not stated) | -4.23% |
| CC(C)c1noc(CCC(=O)NCC2CCOC2)n1 (configuration not stated) | 4.57% |
| Cc1ccc(-c2nnc(CN3CCn4c(nnc4C4CC4)C3)o2)cc1 | -6.37% |
| Cc1cccc(-n2ncc(C(=O)NCC3CCS(=O)(=O)C3)c2C)c1 (configuration not stated) | -20.3% |
| c1ccc(CN2CCCC[C@H]3CN(c4ncccn4)C[C@H]32)cc1 | -3.81% |
| Cc1cc(=O)[nH]c(NCCNC(=O)CN2CCCCCC2)n1 | 3.28% |
| Cc1cc(CN2CCCC2c2noc(C)n2)no1 (configuration not stated) | 2.48% |
| NC(=O)CN(CC(=O)NCCc1c(F)cccc1F)C1CCCC1 | -8.02% |
| c1cnc(N2CCC(c3csc(Nc4cnccn4)n3)CC2)nc1 | 34% |
| CC(C)Cn1cc2nc(N)[nH]cc-2c1=O | 5.26% |
| Cc1ccc(N2CCO[C@H]3CN(CC4CC4)C[C@H]32)nn1 | -7.93% |
| Cc1sc(CN)nc1-c1ccccc1 | -2.85% |
| COC(=O)N1CC2(CCNCC2)c2cc(Cl)ccc21 | 7.71% |
| COc1ccc(CNCC2CN(C3CC3)CCO2)cc1F (configuration not stated) | -12.4% |
| CC/N=c1\nc(NCC)nc2n1C(O)(Nc1cc(C)ccc1C)CS2 (configuration not stated) | 10.3% |
| COc1ccccc1-c1nccnc1C1CCN(C(C)=O)CC1 | -1.69% |
| CC[C@H]1N(Cc2ccco2)CCC[C@]12CCC(=O)N2C | 4.23% |
| O=S(=O)(C1CC1)N1CCO[C@H]2[C@H](Oc3cccnc3)CC[C@@H]21 | -0.24% |
| O=C(Cc1ccc(S(=O)(=O)C(F)F)cc1)N1CCCC1 | -13.5% |

| SMILES | cytotoxicity at 10 µM |
| --- | --- |
| CC(C)CC1COCCN1C(=O)Cc1cccs1 (configuration not stated) | 5.84% |
| CCn1nc(C)c(CNC(=O)c2nnc3ccc(Cl)cc3n2)c1C | 8.1% |
| COc1ccc(C)cc1NC(=O)c1coc(C)n1 | -7.66% |
| O=C(O)c1ccc(F)c(S(=O)(=O)Nc2c(F)cccc2-n2cccn2)c1 | -5.59% |
| CC(C)Cc1cc(NC(=O)c2cc(Cl)c[nH]2)n(C)n1 | -7.94% |
| COCCN1CCc2ccccc2NCCC1=O | -2.51% |
| COC(=O)N1CCC(NC(=O)CC(C)CCc2ccccc2)CC1 (configuration not stated) | 4.6% |
| COc1cc(Cl)c(C)cc1-n1nnc(C(=O)O)c1C | -8.29% |
| C=C(C)COc1cccc(CNCCc2nc(N)cc(O)n2)c1 | -47.1% |
| O=C(O)c1cccn1-c1ccc2c(c1)OCCO2 | -7.48% |
| Cc1nccn1C1CCCN(C(=O)c2cccc3c2OCO3)C1 (configuration not stated) | -14.1% |
| Cn1ncc(NC(=O)c2noc3c2CCCC3)c1C(=O)N1CCCCC1 | -13.4% |
| CC(C)CN1C(=O)C2(CCCC2)NC1c1cn(C)c(=O)n(C)c1=O (configuration not stated) | 2.8% |
| O=C(Nc1nccs1)C1CCCN1Cc1ccccn1 (configuration not stated) | -20% |
| Cc1nc2c(Nc3cccc(C#N)c3)nc(N)nc2n1C | -1.87% |
| Cc1ccc(C(=O)N2CCC(c3noc(-c4cccnc4)n3)CC2)cn1 | 2.6% |
| Cc1cc(C)c(S(=O)(=O)NCCC(=O)NCc2ccoc2)c(C)c1 | 4.05% |
| Cc1cc(C)n(C2CN(c3ncnc4[nH]ccc34)C2)n1 | 6.59% |
| Cc1nnc(N2CCc3cncnc3C2)c(C#N)c1C | -154% |
| O=C(c1ccccc1F)N1C[C@H]2CCC[C@@]2(COCc2ccncc2)C1 | 7.4% |
